Experimental data from ChEMBL document CHEMBL4190240, “Conventional and microwave-assisted synthesis of new 1H-benzimidazole-thiazolidinedione derivatives: A potential anticancer scaffold” (Eur J Med Chem, 2017).
Activity calls are given as the source filed them. No cut-off for these calls is given here.

system: PC-3; test: Cytotoxicity against human PC3 cells assessed as cell growth inhibition after 48 hrs by MTT assay; type: functional, cell-based; conditions: PC-3, 48 h

| Compound | IC50 [µM] |
| --- | --- |
| COc1ccc(-c2nc3cc(/C=C4\SC(=O)N(Cc5cc(OC)c(OC)c(OC)c5)C4=O)ccc3[nH]2)cc1OC | > 50 |
| COc1cc(-c2nc3cc(/C=C4\SC(=O)N(Cc5cc(OC)c(OC)c(OC)c5)C4=O)ccc3[nH]2)ccc1OCC(C)C | 0.11 |
| COc1cc(-c2nc3cc(/C=C4\SC(=O)NC4=O)ccc3[nH]2)cc(OC)c1OC | 12 |

system: HeLa; test: Cytotoxicity against human HeLa cells assessed as cell growth inhibition after 48 hrs by MTT assay; type: functional, cell-based; conditions: not given

| Compound | IC50 [µM] |
| --- | --- |
| COc1ccc(-c2nc3cc(/C=C4\SC(=O)N(Cc5cc(OC)c(OC)c(OC)c5)C4=O)ccc3[nH]2)cc1OC | 0.32 |
| COc1cc(-c2nc3cc(/C=C4\SC(=O)N(Cc5cc(OC)c(OC)c(OC)c5)C4=O)ccc3[nH]2)ccc1OCC(C)C | 0.25 |
| COc1cc(-c2nc3cc(/C=C4\SC(=O)NC4=O)ccc3[nH]2)cc(OC)c1OC | 1.67 |

system: A549; test: Cytotoxicity against human A549 cells assessed as cell growth inhibition after 48 hrs by MTT assay; type: functional, cell-based; conditions: A549, 48 h

| Compound | IC50 [µM] |
| --- | --- |
| COc1ccc(-c2nc3cc(/C=C4\SC(=O)N(Cc5cc(OC)c(OC)c(OC)c5)C4=O)ccc3[nH]2)cc1OC | 0.13 |
| COc1cc(-c2nc3cc(/C=C4\SC(=O)N(Cc5cc(OC)c(OC)c(OC)c5)C4=O)ccc3[nH]2)ccc1OCC(C)C | 0.096 |
| COc1cc(-c2nc3cc(/C=C4\SC(=O)NC4=O)ccc3[nH]2)cc(OC)c1OC | 3.57 |

system: HT-1080; test: Cytotoxicity against human HT1080 cells assessed as cell growth inhibition after 48 hrs by MTT assay; type: functional, cell-based; conditions: HT-1080, 48 h

| Compound | IC50 [µM] |
| --- | --- |
| COc1ccc(-c2nc3cc(/C=C4\SC(=O)N(Cc5cc(OC)c(OC)c(OC)c5)C4=O)ccc3[nH]2)cc1OC | 0.27 |
| COc1cc(-c2nc3cc(/C=C4\SC(=O)N(Cc5cc(OC)c(OC)c(OC)c5)C4=O)ccc3[nH]2)ccc1OCC(C)C | 0.16 |
| COc1cc(-c2nc3cc(/C=C4\SC(=O)NC4=O)ccc3[nH]2)cc(OC)c1OC | 3.12 |

system: HEK-293T; test: Cytotoxicity against HEK293T cells assessed as cell growth inhibition after 48 hrs by MTT assay; type: cell-based; conditions: Homo sapiens

| Compound | IC50 [µM] |
| --- | --- |
| COc1ccc(-c2nc3cc(/C=C4\SC(=O)N(Cc5cc(OC)c(OC)c(OC)c5)C4=O)ccc3[nH]2)cc1OC | 6.76 |
| COc1cc(-c2nc3cc(/C=C4\SC(=O)N(Cc5cc(OC)c(OC)c(OC)c5)C4=O)ccc3[nH]2)ccc1OCC(C)C | 6.65 |
| COc1cc(-c2nc3cc(/C=C4\SC(=O)NC4=O)ccc3[nH]2)cc(OC)c1OC | 13.6 |

system: MDA-MB-231; test: Cytotoxicity against human MDA-MB-231 cells assessed as cell growth inhibition after 48 hrs by MTT assay; type: functional, cell-based; conditions: MDA-MB-231, 48 h

| Compound | IC50 [µM] |
| --- | --- |
| COc1ccc(-c2nc3cc(/C=C4\SC(=O)N(Cc5cc(OC)c(OC)c(OC)c5)C4=O)ccc3[nH]2)cc1OC | 29.1 |
| COc1cc(-c2nc3cc(/C=C4\SC(=O)N(Cc5cc(OC)c(OC)c(OC)c5)C4=O)ccc3[nH]2)ccc1OCC(C)C | 4.37 |
| COc1cc(-c2nc3cc(/C=C4\SC(=O)NC4=O)ccc3[nH]2)cc(OC)c1OC | 6.83 |

system: not listed separately; test: Selectivity index, ratio of IC50 for HEK293T cells to IC50 for human MDA-MB-231 cells; type: toxicity; conditions: HEK293T cells versus MDA-MB-231 cells, read-out: Ratio IC50

| Compound | selectivity ratio |
| --- | --- |
| COc1cc(-c2nc3cc(/C=C4\SC(=O)N(Cc5cc(OC)c(OC)c(OC)c5)C4=O)ccc3[nH]2)ccc1OCC(C)C | 1.5 |

system: not listed separately; test: Selectivity index, ratio of IC50 for HEK293T cells to IC50 for human PC3 cells; type: toxicity; conditions: HEK293T cells versus PC3 cells, read-out: Ratio IC50

| Compound | selectivity ratio |
| --- | --- |
| COc1cc(-c2nc3cc(/C=C4\SC(=O)N(Cc5cc(OC)c(OC)c(OC)c5)C4=O)ccc3[nH]2)ccc1OCC(C)C | 60.5 |

system: not listed separately; test: Selectivity index, ratio of IC50 for HEK293T cells to IC50 for human HeLa cells; type: toxicity; conditions: HEK293T cells versus HeLa cells, read-out: Ratio IC50

| Compound | selectivity ratio |
| --- | --- |
| COc1ccc(-c2nc3cc(/C=C4\SC(=O)N(Cc5cc(OC)c(OC)c(OC)c5)C4=O)ccc3[nH]2)cc1OC | 21.1 |
| COc1cc(-c2nc3cc(/C=C4\SC(=O)N(Cc5cc(OC)c(OC)c(OC)c5)C4=O)ccc3[nH]2)ccc1OCC(C)C | 26.6 |

system: not listed separately; test: Selectivity index, ratio of IC50 for HEK293T cells to IC50 for human A549 cells; type: toxicity; conditions: HEK293T cells versus A549 cells, read-out: Ratio IC50

| Compound | selectivity ratio |
| --- | --- |
| COc1ccc(-c2nc3cc(/C=C4\SC(=O)N(Cc5cc(OC)c(OC)c(OC)c5)C4=O)ccc3[nH]2)cc1OC | 52 |
| COc1cc(-c2nc3cc(/C=C4\SC(=O)N(Cc5cc(OC)c(OC)c(OC)c5)C4=O)ccc3[nH]2)ccc1OCC(C)C | 69.3 |

system: not listed separately; test: Selectivity index, ratio of IC50 for HEK293T cells to IC50 for human HT1080 cells; type: toxicity; conditions: HEK293T cells versus HT1080 cells, read-out: Ratio IC50

| Compound | selectivity ratio |
| --- | --- |
| COc1ccc(-c2nc3cc(/C=C4\SC(=O)N(Cc5cc(OC)c(OC)c(OC)c5)C4=O)ccc3[nH]2)cc1OC | 25.3 |
| COc1cc(-c2nc3cc(/C=C4\SC(=O)N(Cc5cc(OC)c(OC)c(OC)c5)C4=O)ccc3[nH]2)ccc1OCC(C)C | 41.6 |

system: A549; test: Antimigratory activity in human A549 cells assessed as reduction in wound healing at cytotoxic IC50 concentration after 24 to 48 hrs by phase contrast microscopy; type: functional, cell-based; conditions: not given
Method in brief: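 A549 cells (5×10^5/well) grown 24 h to confluent monolayer, scratched with sterile 200 µL pipette tip, washed twice with PBS. Medium with compound at its IC50 added; untreated wells as control. Wound closure photographed by phase contrast microscopy at 0, 24 and 48 h in three or more random fields.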

| Compound | Activity |
| --- | --- |
| COc1ccc(-c2nc3cc(/C=C4\SC(=O)N(Cc5cc(OC)c(OC)c(OC)c5)C4=O)ccc3[nH]2)cc1OC | Active |
| COc1cc(-c2nc3cc(/C=C4\SC(=O)N(Cc5cc(OC)c(OC)c(OC)c5)C4=O)ccc3[nH]2)ccc1OCC(C)C | Active |

system: A549; test: Inhibition of filamentous actin polymerization in human A549 cells assessed as reduction in F-actin extension at the periphery at cytotoxic IC50 concentration after 24 hrs by rhodamine-phalloidin/Hoechst 33242 double staining based fluorescent microscopy; type: cell-based; conditions: not given
Method in brief: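 A549 cells (1×10^6/well) grown on coverslips 24 h, treated 24 h at IC50 concentration, PBS-washed, fixed in 4% paraformaldehyde. Stained with rhodamine-phalloidin for F-actin and Hoechst 33242 for nuclei, mounted in anti-fade, imaged by fluorescence microscopy at 20X; DMSO-treated cells as control.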

| Compound | inhibition |
| --- | --- |
| COc1ccc(-c2nc3cc(/C=C4\SC(=O)N(Cc5cc(OC)c(OC)c(OC)c5)C4=O)ccc3[nH]2)cc1OC | Active |
| COc1cc(-c2nc3cc(/C=C4\SC(=O)N(Cc5cc(OC)c(OC)c(OC)c5)C4=O)ccc3[nH]2)ccc1OCC(C)C | Active |

system: A549; test: Induction of apoptosis in human A549 cells assessed as formation of fragmented nuclei at cytotoxic IC50 concentration after 24 hrs by Hoechst 33242-staining based fluorescent microscopy; type: functional, cell-based; conditions: not given
Method in brief: (§1)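 A549 cells (5×10^4/well) adhered 24 h on coverslips, exposed 24 h to IC50 concentration, fixed 10 min in 4% paraformaldehyde at 4 °C, stained with Hoechst 33242 (5 µg/mL) 30 min at room temperature. Nuclear morphology examined by fluorescence microscopy (ex 350/em 460 nm, 40x).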

| Compound | Activity |
| --- | --- |
| COc1ccc(-c2nc3cc(/C=C4\SC(=O)N(Cc5cc(OC)c(OC)c(OC)c5)C4=O)ccc3[nH]2)cc1OC | Active |
| COc1cc(-c2nc3cc(/C=C4\SC(=O)N(Cc5cc(OC)c(OC)c(OC)c5)C4=O)ccc3[nH]2)ccc1OCC(C)C | Active |

system: A549; test: Induction of apoptosis in human A549 cells assessed as formation of shrinked nuclei at cytotoxic IC50 concentration after 24 hrs by Hoechst 33242-staining based fluorescent microscopy; type: functional, cell-based; conditions: not given; method in brief: as §1

| Compound | Activity |
| --- | --- |
| COc1ccc(-c2nc3cc(/C=C4\SC(=O)N(Cc5cc(OC)c(OC)c(OC)c5)C4=O)ccc3[nH]2)cc1OC | Active |
| COc1cc(-c2nc3cc(/C=C4\SC(=O)N(Cc5cc(OC)c(OC)c(OC)c5)C4=O)ccc3[nH]2)ccc1OCC(C)C | Active |

system: A549; test: Induction of ROS production in human A549 cells at cytotoxic IC50 concentration after 24 hrs by DCFH-DA-dye based fluorescent microscopy; type: functional, cell-based; conditions: not given

| Compound | Activity |
| --- | --- |
| COc1ccc(-c2nc3cc(/C=C4\SC(=O)N(Cc5cc(OC)c(OC)c(OC)c5)C4=O)ccc3[nH]2)cc1OC | Active |
| COc1cc(-c2nc3cc(/C=C4\SC(=O)N(Cc5cc(OC)c(OC)c(OC)c5)C4=O)ccc3[nH]2)ccc1OCC(C)C | Active |

system: A549; test: Induction of apoptosis in human A549 cells assessed as loss of mitochondrial membrane potential at cytotoxic IC50 concentration after 24 hrs by rhodamine-123 dye based spectrofluorometery relative to control; type: functional; conditions: not given
Method in brief: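 A549 cells (5×10^5 cells/mL) adhered overnight, treated 24 h at IC50 concentration, trypsinised, washed and stained with rhodamine-123 (10 µg/mL) in PBS 30 min at room temperature. After two PBS washes, fluorescence measured by spectrofluorometer versus DMSO control; mean ± SD of three independent experiments.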

| Compound | Activity [%] |
| --- | --- |
| COc1ccc(-c2nc3cc(/C=C4\SC(=O)N(Cc5cc(OC)c(OC)c(OC)c5)C4=O)ccc3[nH]2)cc1OC | 31.6 |
| COc1cc(-c2nc3cc(/C=C4\SC(=O)N(Cc5cc(OC)c(OC)c(OC)c5)C4=O)ccc3[nH]2)ccc1OCC(C)C | 37.3 |

system: A549; test: Induction of apoptosis in human A549 cells assessed as viable cells at cytotoxic IC50 concentration after 24 hrs by Annexin V-FITC/propidium iodide dual staining based flow cytometry (reference value: 84.8%); type: functional; conditions: not given

| Compound | Activity [%] |
| --- | --- |
| COc1ccc(-c2nc3cc(/C=C4\SC(=O)N(Cc5cc(OC)c(OC)c(OC)c5)C4=O)ccc3[nH]2)cc1OC | 63.5 |
| COc1cc(-c2nc3cc(/C=C4\SC(=O)N(Cc5cc(OC)c(OC)c(OC)c5)C4=O)ccc3[nH]2)ccc1OCC(C)C | 66.1 |

system: A549; test: Induction of apoptosis in human A549 cells assessed as early apoptotic cells at cytotoxic IC50 concentration after 24 hrs by Annexin V-FITC/propidium iodide dual staining based flow cyclometry (reference value: 9.8%); type: functional; conditions: not given

| Compound | Activity [%] |
| --- | --- |
| COc1ccc(-c2nc3cc(/C=C4\SC(=O)N(Cc5cc(OC)c(OC)c(OC)c5)C4=O)ccc3[nH]2)cc1OC | 25.1 |
| COc1cc(-c2nc3cc(/C=C4\SC(=O)N(Cc5cc(OC)c(OC)c(OC)c5)C4=O)ccc3[nH]2)ccc1OCC(C)C | 21.9 |

system: A549; test: Induction of apoptosis in human A549 cells assessed as late apoptotic cells at cytotoxic IC50 concentration after 24 hrs by Annexin V-FITC/propidium iodide dual staining based flow cytometry (reference value: 1.6%); type: functional; conditions: not given

| Compound | Activity [%] |
| --- | --- |
| COc1ccc(-c2nc3cc(/C=C4\SC(=O)N(Cc5cc(OC)c(OC)c(OC)c5)C4=O)ccc3[nH]2)cc1OC | 8.7 |
| COc1cc(-c2nc3cc(/C=C4\SC(=O)N(Cc5cc(OC)c(OC)c(OC)c5)C4=O)ccc3[nH]2)ccc1OCC(C)C | 8.3 |

system: A549; test: Induction of apoptosis in human A549 cells assessed as necrotic cells at cytotoxic IC50 concentration after 24 hrs by Annexin V-FITC/propidium iodide dual staining based flow cytometry (reference value: 3.7%); type: functional; conditions: not given

| Compound | Activity [%] |
| --- | --- |
| COc1ccc(-c2nc3cc(/C=C4\SC(=O)N(Cc5cc(OC)c(OC)c(OC)c5)C4=O)ccc3[nH]2)cc1OC | 2.7 |
| COc1cc(-c2nc3cc(/C=C4\SC(=O)N(Cc5cc(OC)c(OC)c(OC)c5)C4=O)ccc3[nH]2)ccc1OCC(C)C | 3.7 |
